Screening data from PubChem BioAssay.
ZTA counter: counter-screen for EBNA-1 inhibitors: inhibitors of Epstein-Barr virus ZTA; ZTA-DNA binding, fluorescence polarization; inhibition, % at 11 µM; 320,000 compounds, 0.15% hits; AID 2234; in the data active = inhibition above about 33%
Target sequence (P03206 whole entry, looked up): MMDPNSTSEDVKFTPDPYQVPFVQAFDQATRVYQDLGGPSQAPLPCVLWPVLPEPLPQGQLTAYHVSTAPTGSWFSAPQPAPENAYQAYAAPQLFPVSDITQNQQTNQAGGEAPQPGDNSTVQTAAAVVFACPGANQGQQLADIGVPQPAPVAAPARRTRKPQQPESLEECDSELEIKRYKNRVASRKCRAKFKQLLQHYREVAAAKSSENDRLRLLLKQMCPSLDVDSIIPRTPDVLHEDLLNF
CTSL1 counter: cathepsin L1 inhibition, PFM18AAP counter-screen. inhibition, % at 5.96 µM. recombinant F. hepatica cathepsin L1, Z-Leu-Arg-MCA fluorescence. 300,000 compounds, 0.49% hits;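 active = inhibition above the mean of all tested compounds plus 3 SD, set per screening campaign, cut at about 17% in these data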
EBNA-1 inhibitor: blocks EBNA-1 binding to DNA | EBNA-1 DNA binding, fluorescence polarization | inhibition, % at 14.8 µM | AID 1950 | 300,000 compounds, 0.34% hits; in the data active = inhibition above about 28%
HCV NS3 hel inh: blocks Hepatitis C virus NS3 helicase unwinding | NS3 helicase DNA unwinding, Cy5 molecular beacon fluorescence | inhibition, % at 10.9 µM | 290,000 compounds, 0.56% hits;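 active = inhibition above the mean of all tested compounds plus 3 SD, set per campaign, cut at about 35% in these data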
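System: NS3 helicase fragment of HCV / Schedule: 1 h at 25 °C / Control set: DMSO alone as 0% and 110 µM thioflavine S as 100% / Reagent: Cy5/quencher beacon DNA duplex and ATP to start / Technique: Cy5 fluorescence / Replication: singlicate / Evaluation: % inhibition of end-to-start signal ratio versus controls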
NS3 hel confirm: HCV NS3 helicase inhibition, confirmation assay. shares compounds with HCV NS3 hel inh. NS3 helicase DNA unwinding, Cy5 molecular beacon fluorescence. inhibition, % at 10.9 µM. 1,600 compounds, 31% hits. AID 1943;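 active = inhibition above the mean of all tested compounds plus 3 SD, cutoff set per campaign, cut at about 36% in these data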
DNA FID counter: displaces DNA intercalator in HCV helicase counter-screen; shares compounds with HCV NS3 hel inh; DNA fluorescent intercalator displacement, fluorescence; inhibition, % at 7.9 µM; 1,600 compounds, 4% hits; in the data active = inhibition above about 37%;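 also: higher means more displacement of ethidium bromide from the DNA hairpin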
Hits are given with their value; . = inactive; / = no result given. A selection: hits, their analogues and other compounds. The true share with any hit is near 1.4%.

SMILES	ZTA counter	CTSL1 counter	EBNA-1 inhibitor	HCV NS3 hel inh	NS3 hel confirm	DNA FID counter
O=C(O)CN1C(=O)/C(=C\c2cc(Br)ccc2OCc2ccc([N+](=O)[O-])cc2)SC1=S	.	.	.	56.0	65.8	56.1
COc1ccc(OCC(=O)Nc2ccc3c(c2)nc(CCn2ccccc2=O)n3C)cc1	.	.	.	44.8	.	.
COc1cccc(-c2nc(CS(=O)(=O)CC(=O)NCCCN3CCN(C)CC3)c(C)o2)c1	.	.	.	.	/	/
C=CCSc1n[nH]c(-c2ccc(OC)cc2)n1	.	.	.	38.6	.	.
O=C1/C(=C\c2cc(Br)cc(Br)c2O)SC(=S)N1Cc1ccccc1	.	.	.	57.3	75.3	.
COc1ccc(C(=O)Nc2cc(OC)ccc2OC)cc1	.	.	.	.	/	/
CN(C)c1cccc2c(S(=O)(=O)N3CCCC3)cccc12	.	.	.	36.1	.	.
CC1Sc2ccc(C(=O)N3CCCC(C(F)(F)F)C3)cc2NC1=O (centres undefined)	.	.	.	/	/	/
S=c1[nH]nc(-c2ccc(Cl)cc2)n1/N=C/C=C/c1ccco1	.	.	.	.	/	/
O=C1C(=Cc2ccco2)C(=O)c2ccccc21	.	.	.	50.0	.	.
O=C(Nc1cc(F)ccc1F)c1cccc(-n2cnnn2)c1	.	.	.	/	/	/
CN(C)S(=O)(=O)c1cccc(NC(=S)NCCCn2ccnc2)c1	.	17	.	.	/	/
COc1cccc(C(=O)Nc2ccc(NC(C)=O)cn2)c1	.	20.4	.	.	/	/
COc1ccc(CNc2ncnc(N)n2)cc1	.	.	.	.	/	/
O=C(O)CN1C(=O)/C(=C\c2ccccc2OCc2ccc(Cl)cc2Cl)SC1=S	.	.	.	47.1	66.0	.
Cc1ccc(/C=C/c2ccc3cccc(O)c3n2)s1	.	.	.	49.5	.	.
Cc1cc(C(=O)CSc2nnnn2-c2ccccc2)c(C)n1-c1ccc2c(c1)OCO2	.	.	.	36.5	.	.
COc1ccc(CNC(=O)CSc2nnc3c(n2)[nH]c2ccc(C)cc23)cc1	.	.	.	.	/	/
CN(C)S(=O)(=O)c1cccc(NC(=S)N/N=C/c2cccc(O)c2)c1	.	.	.	.	/	/
CN(C)c1ccc(N=Cc2nc(-c3ccccc3)oc2OC(=O)c2cccc(Br)c2)cc1	.	24	.	.	/	/
Cc1noc(NS(=O)(=O)c2ccc(NC(=O)CS(=O)(=O)c3ccccc3)cc2)c1C	.	.	.	.	/	/
CCc1ccc(/C=C2\Oc3cc(OC(=O)N4CCOCC4)ccc3C2=O)cc1	.	.	.	46.9	.	.
COc1ccc2c(c1)CCN(C(=O)CCl)C2C1C(=O)CCCC1=O (centres undefined)	.	.	.	.	/	/
CC1(OC(=O)c2ccco2)C(=O)C=C2C=C(C3CC3)OC=C2C1=O (centres undefined)	.	.	.	/	/	/
COc1cc(/C=C2\SC(=S)N(CC(=O)Nc3cccnc3)C2=O)cc(OC)c1OC	.	.	.	.	/	/
SMILES	ZTA counter	CTSL1 counter	EBNA-1 inhibitor	HCV NS3 hel inh	NS3 hel confirm	DNA FID counter
S=c1[nH]nc(-c2ccccc2)n1/N=C/C=C/c1ccco1	.	.	.	52.2	.	.
O=C(COc1coc(CN2CCc3ccccc32)cc1=O)NCCc1ccccc1	.	.	.	/	/	/
COc1ccccc1C(=O)NNC(=O)C(=O)Nc1ccc(C)c(Cl)c1	.	.	.	.	/	/
COc1ccc(CNc2cccc3[nH]c(C(F)(F)F)nc23)cc1OC	.	.	.	41.5	.	.
CC(C)(C)N=C1NN=C(c2ccc(Cl)cc2)CS1	.	21	.	.	/	/
Cc1ccc(NC(=O)c2nc[nH]c2C(=O)NCc2ccccc2)cc1	.	/	/	/	/	/
CC1(C)Cc2c(c(-c3ccco3)nc3sc4c(NCCCO)ncnc4c23)CO1	.	.	.	60.1	.	.
Cn1cc(C=C2C(=O)CC(C)(C)CC2=O)c2ccccc21	.	.	.	37.6	.	.
O=C(COC(=O)CCc1c[nH]c2ccccc12)NCc1ccccc1	.	.	.	42.8	.	.
Cc1ccccc1NC(=O)CCN1CCN(C/C=C/c2ccccc2)CC1	.	.	.	.	/	/
CC1CCCC(NC(=O)CCCn2c(=S)[nH]c3ccccc3c2=O)C1C (centres undefined)	.	.	.	.	/	/
COc1cccc(CC2(CO)CCN(Cc3ccc(NC(C)=O)cc3)CC2)c1	.	.	.	.	/	/
CC(=O)N1CCc2cc(Br)cc(S(=O)(=O)CCC(=O)N3CCN(c4ccccn4)CC3)c21	.	21	.	.	/	/
CCOc1ccc(N(C)S(=O)(=O)c2ccc(-c3ccc(=O)[nH]n3)s2)cc1	.	40	.	.	/	/
Cc1ccc(C(=O)N/N=C/C=C/c2ccccc2)cc1	.	.	.	.	/	/
Cc1ccc(C(=O)Nc2ccc3c(c2)OCO3)cc1	.	.	.	37.8	.	.
COc1cccc(NC(=O)COc2cc(O)c3c(c2)OC(C)(C)CC3=O)c1	.	.	.	83.1	.	.
CC(C)(C)c1ccc(/C=C/C(=O)NCCCN2CCOCC2)cc1	.	.	.	.	/	/
CC1CC(=O)c2c(cc3c(-c4c(O)cc(O)c5c(O)c6c(cc45)OC(C)CC6=O)c(O)cc(O)c3c2O)O1 (centres undefined)	.	.	.	97.8	123.1	72.3
Cc1ccc(NC(=O)CC(C)S(=O)(=O)c2ccc3c(c2)NC(=O)CO3)c(Cl)c1 (centres undefined)	.	.	.	.	/	/
NC(=S)N/N=C/c1cccc(Br)c1	.	.	.	.	/	/
Cc1csc(N(C(=O)c2cccc(S(=O)(=O)N(C)C)c2)c2ccccc2)n1	.	.	.	.	/	/
CC(=O)Oc1cc2cccc(OC(C)=O)c(=O)c2c(OC(C)=O)c1OC(C)=O	.	.	.	53.2	.	.
CCS(=O)(=O)N1CCC(C(=O)NCCCN2CCC(Cc3ccccc3)CC2)CC1	.	.	.	.	/	/
CC(C)C1Nc2c(O)cc(Cl)c([N+](=O)[O-])c2C2C=CCC21 (centres undefined)	/	/	/	36.7	58.4	.
SMILES	ZTA counter	CTSL1 counter	EBNA-1 inhibitor	HCV NS3 hel inh	NS3 hel confirm	DNA FID counter
O=C(O)CN1C(=O)/C(=C\c2cc(Br)ccc2OCc2ccccc2Cl)SC1=S	.	.	.	46.8	68.9	47.9
CC(=O)N(C)C1=C(O)c2ccccc2C(=O)C1=O	.	.	.	.	/	/
CCOc1ccccc1N1C(=O)CC(Nc2ccc(N3CCOCC3)cc2)C1=O (centres undefined)	.	.	.	42.4	.	.
CC(C)OCCCNC(=O)c1ccc(N(C)S(C)(=O)=O)cc1	.	.	.	.	/	/
COc1cc(/C=C2/SC(=S)N(Cc3ccccc3)C2=O)ccc1OCC(=O)O	.	.	.	37.3	.	.
O=C(/C=C/c1ccccc1)NC(NC(=S)Nc1cccc(O)c1)C(Cl)(Cl)Cl (centres undefined)	.	.	.	.	/	/
O=[N+]([O-])c1ccc(/C=C/c2ccc3cccc(O)c3n2)cc1	.	.	.	50.0	.	.
CN(C)c1ccc(/C=N/NC(=O)c2ccc3nc[nH]c3c2)cc1	.	20.9	.	.	/	/
COc1cccc(C(=O)CC(=O)C(=O)Nc2ccc(C)cc2Cl)c1	.	.	.	63.2	.	.
